DENV2 CPE: inhibitors of DENV2 cytopathic effect; DENV2-infected cells, cytopathic effect rescue, plate reader; CPE inhibition, % at 9.99 µM; actives 1.7% (n = 350,000); AID 651640; in the data active = CPE inhibition above about 20%, passing the limit was not always enough; inconclusive = no clear call, values can overlap the other calls; tested in BHK-21 cells
CAL PDZ FP-1: inhibitors of human CAL PDZ peptide binding. purified CAL PDZ, TMR-peptide fluorescence polarization, 1 h. inhibition, % at 24.9 µM. actives 0.92% (n = 300,000);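 active = mean inhibition of at least 30% with at least half of replicates also reaching 30%; inconclusive = no clear call, values can overlap the other calls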
ERAP1 inh: inhibitors of human ERAP1 aminopeptidase; Q9NZ08; recombinant ERAP1, Leu-AMC fluorescence, 60 min; inhibition, % at 10.7 µM; actives 0.15% (n = 340,000);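 active = mean replicate inhibition of at least 30%, or all replicates individually reaching that 30% level; inactive = mean below 30% and not every replicate reaching it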
CAL PDZ FP-2: inhibitors of human CAL PDZ peptide binding; Q9HD26; AID 504414; inhibition, % at 20 µM; actives 0.02% (n = 330,000); purified CAL PDZ, TMR-peptide fluorescence polarization, 1 h;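 active = highest replicate inhibition of at least 40%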
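Test system: tagged CAL PDZ domain / Buffer or medium: sodium phosphate/NaCl buffer pH 7.4 with TCEP, IgG, Thesit / Reagent: TMR-labelled reporter peptide T*-PRC34 bound in PDZ groove / Compound dosing: single point, 20 µM / Schedule: 1 h incubation at room temperature before polarization reading / Technique: fluorescence polarization (mP) / Benchmarks: unlabelled peptide, DMSO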
S100A4 inh HTS: S100A4-myosin IIA interaction inhibition; AID 652163; S100A4/TAMRA-MyoIIA peptide fluorescence polarization; P26447; inhibition, % at 10.7 µM; actives 0.14% (n = 360,000);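 active = mean inhibition of at least 70% across replicates, with every replicate also reaching that level; inconclusive = mean inhibition reaches 70% but some replicates fall short; inactive = mean inhibition below 70%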
Target sequence (P26447 whole entry, looked up): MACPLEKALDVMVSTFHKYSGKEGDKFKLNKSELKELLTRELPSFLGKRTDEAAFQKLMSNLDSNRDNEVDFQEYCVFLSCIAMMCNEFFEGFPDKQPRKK
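Assay system: human S100A4 monomer with TAMRA-labelled myosin IIA peptide / Buffer or medium: Calcium-containing HEPES buffer, pH 7.2 / Reagent: TAMRA-labelled myosin IIA heavy-chain peptide probe, 5 nM / Compound: one dose per compound / Timing: polarization read 5 min after assay mix addition, stable 5–60 min / Benchmarks: neutral control DMSO, positive control TFP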
SIRT5 inh: inhibitors of human sirtuin-5 desuccinylase; Q9NXA8; Purified SirT5, succinyl-peptide AMC, trypsin-coupled fluorescence; inhibition, % at 15 µM; actives 1.1% (n = 330,000); AID 652115; in the data active = inhibition above about 15%; inconclusive = no clear call, values can overlap the other calls
Target sequence (Q9NXA8 whole entry, looked up): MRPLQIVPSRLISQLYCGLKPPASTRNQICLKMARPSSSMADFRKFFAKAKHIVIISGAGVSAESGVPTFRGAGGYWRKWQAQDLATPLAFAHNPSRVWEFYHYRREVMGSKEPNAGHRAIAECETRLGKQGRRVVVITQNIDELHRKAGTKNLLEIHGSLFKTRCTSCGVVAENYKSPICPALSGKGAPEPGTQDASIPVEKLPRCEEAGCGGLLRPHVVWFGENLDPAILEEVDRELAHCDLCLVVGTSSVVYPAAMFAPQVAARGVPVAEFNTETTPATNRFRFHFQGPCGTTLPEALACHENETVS
Hits are given with their value; 0 = inactive; ? = inconclusive; - = no result shown; + = active, no number; ! = repeats disagree. In the library only some 2.9% were active in any assay of this set; here they are far more common.

SMILES | DENV2 CPE | CAL PDZ FP-1 | ERAP1 inh | CAL PDZ FP-2 | S100A4 inh HTS | SIRT5 inh
COc1ccccc1NC(=O)c1ccccc1S(=O)(=O)c1ccccc1[N+](=O)[O-] | 0 | 0 | 0 | 0 | 0 | 0
Cc1ccnc(NC(=O)c2ccc(Br)s2)c1 | 0 | 63.2 | 0 | - | 0 | 0
CC(=O)NC[C@H]1[C@@H](c2ccc(C#C[C@@H](C)O)cc2)[C@@H](CO)N1Cc1ccccn1 | 0 | - | 0 | - | 0 | 0
C[C@@H]1CN([C@@H](C)CO)C(=O)c2cc(C#CC3CCCCC3)cnc2O[C@@H]1CN(C)C(=O)Nc1ccccc1 | 0 | - | - | - | 0 | 16.4
CCCCCCC(=O)Oc1cccc(N2C(=O)C3CCCCC3C2=O)c1 (stereo unspecified) | 0 | 79 | 0 | 0 | 0 | 0
O=C(O)CCCn1cc(NC(=O)COc2ccccc2)cn1 | 0 | 0 | 0 | 0 | 0 | 0
Cc1nn(-c2ccccc2)c2sc(C(=O)OCn3nnc4ccccc4c3=O)cc12 | 0 | 0 | 0 | 0 | 0 | 17.2
O=C(Nc1ccccc1)c1ccc(S(=O)(=O)NCc2ccco2)cc1 | - | 39 | - | 0 | - | -
CCCC(=O)Nc1ccc2c(c1)OC[C@@H](C)N(Cc1ccc(-c3ccccn3)cc1)C[C@H](C)[C@H](OC)CN(C)C2=O | 0 | - | 0 | - | 109 | 0
CC(C)CC(NC(=O)OC(C)(C)C)c1cn([C@@H](CCC(=O)OC(C)(C)C)C(=O)N2CCN(C(=O)OC(C)(C)C)CC2)nn1 (stereo partly specified) | 0 | 0 | 0 | 0 | 0 | 0
C[C@H]1CN([C@@H](C)CO)C(=O)Cc2cc(NC(=O)Cc3ccccc3)ccc2O[C@@H]1CN(C)Cc1ccc2c(c1)OCO2 | 0 | - | 0 | - | 0 | 0
COc1ccc(C)cc1NC(=O)C(c1ccccc1)N1CCN(CC(=O)N2CCOCC2)CC1 (stereo unspecified) | 28.0 | 0 | 0 | 0 | 0 | 0
CCc1ccccc1N(CC(=O)NCCc1ccccc1)C(=O)CCC(=O)Nc1ccccn1 | 0 | 65 | 0 | 0 | 0 | 0
O=C(NCC[C@H]1CC[C@@H](NS(=O)(=O)c2ccc(F)cc2)[C@H](CO)O1)Nc1ccc(Cl)cc1 | 0 | - | 0 | - | 0 | 0
C[C@H](CO)N1C[C@H](C)[C@H](CN(C)Cc2ccncc2)Oc2ncc(/C=C/c3ccccc3)cc2C1=O | 23 | - | 0 | - | 0 | 0
CN1C[C@@H](O)COC[C@@H]2O[C@H](CC(=O)NC3CCC3)CC[C@H]21 | 0 | - | - | - | - | -
CC(=O)N1CC2(C1)[C@H](c1ccc(-c3ccc(C#N)cc3)cc1)[C@H](CO)N2C(=O)C1CC1 | 0 | - | 0 | - | 0 | 0
C[C@@H]1CN([C@@H](C)CO)S(=O)(=O)c2ccc(Br)cc2O[C@H]1CN(C)CC1CCCC1 | 0 | - | 0 | - | 0 | 0
COc1ccc(CNC(=O)COC(=O)CCOc2ccc(C)cc2)cc1 | 0 | 0 | 0 | 0 | 0 | 0
C[C@@H]1CN([C@@H](C)CO)C(=O)c2cccc(NC(=O)c3cnccn3)c2O[C@H]1CN(C)Cc1ccc(Cl)c(Cl)c1 | 0 | - | 32 | - | 0 | 0
Cc1noc(C)c1NC(=O)N(C)C[C@@H]1Oc2ccc(NS(=O)(=O)c3cccs3)cc2C(=O)N([C@@H](C)CO)C[C@H]1C | 38 | - | 0 | - | 0 | 0
CCC(=O)Nc1ccc2c(c1)C(=O)N(C)C[C@@H](OC)[C@@H](C)CN(C(=O)c1ccccn1)[C@@H](C)CO2 | 0 | - | 0 | - | 0 | 0
CCN1C(=O)[C@H]2[C@@H](c3ccc(-c4ccc(Cl)c(Cl)c4)c(OC)c3)N[C@@](C)(C(=O)OC)[C@H]2C1=O | 0 | 0 | 0 | 0 | 0 | -
C[C@@H]1CN([C@@H](C)CO)C(=O)CCCn2cc(nn2)CO[C@H]1CN(C)S(=O)(=O)c1ccc(F)cc1 | 0 | - | 0 | - | 0 | 0
O=C(O)CNC(=O)/C(=C/c1cccc([N+](=O)[O-])c1)NC(=O)c1ccco1 | 0 | 0 | 0 | 0 | 0 | 0
SMILES | DENV2 CPE | CAL PDZ FP-1 | ERAP1 inh | CAL PDZ FP-2 | S100A4 inh HTS | SIRT5 inh
COc1ccc(S(=O)(=O)N2CCC(C(=O)NCCC(=O)NCc3ccncc3)CC2)cc1 | 0 | 0 | 0 | 0 | 0 | 0
O=C([C@@H]1[C@@H](CO)[C@@H]2Cn3c(cccc3=O)[C@@H]2N1C(=O)C1CCCC1)N1CCOCC1 | 0 | - | 0 | - | 0 | 0
Cc1ccc(S(=O)(=O)Nc2ccc3c(c2)C(=O)N([C@@H](C)CO)C[C@@H](C)[C@@H](CN(C)S(=O)(=O)c2ccc(Cl)cc2)O3)cc1 | 0 | - | 0 | - | 0 | 20
CO[C@@H]1CN(C)C(=O)c2ccc(NC(=O)CC(F)(F)F)cc2OC[C@@H](C)N(C(C)=O)C[C@@H]1C | 0 | - | 0 | - | 0 | 0
C/C(=N\NC(=O)c1ccccc1O)c1cccc(NC(=O)c2ccccc2)c1 | 0 | 0 | 0 | 0 | 0 | 0
CCN(C(=O)CN1C(=O)S/C(=C\c2cccc(OC)c2)C1=O)C1CCS(=O)(=O)C1 (stereo unspecified) | 0 | 0 | 0 | 0 | 0 | 16
C[C@H]1CN([C@@H](C)CO)C(=O)c2cc(NC(=O)Nc3ccc4c(c3)OCO4)ccc2O[C@H]1CN(C)Cc1ccccc1 | 0 | - | 0 | - | 0 | 0
COc1cccc(C#Cc2ccc([C@@H]3[C@@H](CO)N4C(=O)CN(C(=O)c5ccncc5)C[C@@H]34)cc2)c1 | 0 | - | 0 | - | 0 | 0
COc1cc(OC)cc(C(=O)NC(=S)Nc2ccc(Cl)c(C(=O)O)c2)c1 | - | - | - | 0 | - | -
Cc1cc(C)n2nc(C(=O)Nc3ccc4c(c3)CCC4)nc2n1 | 0 | 0 | 0 | 0 | 0 | 15
C[C@H](O)C#Cc1ccc2c(c1)O[C@H](CN(C)Cc1ccc(-c3ccccc3)cc1)[C@H](C)CN([C@H](C)CO)S2(=O)=O | 0 | - | 0 | - | 0 | 32
CNC[C@@H]1Oc2c(NS(C)(=O)=O)cccc2C(=O)N([C@H](C)CO)C[C@@H]1C | 0 | - | 0 | - | 0 | 0
C[C@@H]1CN([C@@H](C)CO)C(=O)c2cc(NS(=O)(=O)c3cn(C)cn3)ccc2O[C@H]1CN(C)C(=O)NC1CCCCC1 | 45 | - | 0 | - | 0 | 0
O=C(C[C@H]1CC[C@H]2[C@@H](COC[C@H](O)CN2Cc2ccccc2F)O1)N1CCc2ccccc2C1 | 28 | - | 0 | - | 0 | 0
O=C(Nc1ccc2c(c1)[C@H]1C[C@H](CC(=O)N3CCCCC3)O[C@@H](CO)[C@H]1O2)c1ccc2c(c1)OCO2 | 0 | - | 0 | - | 0 | 0
C[n+]1ccccc1/C=C/c1ccc2ncccc2c1 | 0 | 0 | 40 | 0 | 0 | 0
COCCn1c(SCc2ccc(OC)c(F)c2)nc2ccccc2c1=O | 0 | - | 0 | 0 | 0 | 0
Cc1cc(Cl)c(OCCCNC2CCCC2)c(Br)c1 | 27 | 0 | 0 | - | 0 | 0
O=C(C[C@@H]1CC[C@H]2[C@@H](COC[C@H](O)CN2C(=O)c2ccncc2)O1)NC1Cc2ccccc2C1 | 30 | - | 0 | - | 0 | 0
CCc1ccc(-c2cc(C)no2)cc1S(=O)(=O)Nc1cc(C)ccn1 | 0 | 0 | 0 | 0 | 0 | 32
CCNc1c([N+](=O)[O-])c(=O)oc2ccccc12 | 0 | 56 | 0 | 0 | 0 | 0
CCN(CC)CCN1C(=O)C(O)=C(C(C)=O)C1c1ccccc1[N+](=O)[O-] (stereo unspecified) | 0 | 0 | 0 | 0 | 0 | -
COc1ccc2c3c([nH]c2c1)[C@@H](CO)N(Cc1ccc(F)cc1)CC31CN(C(=O)NC(C)C)C1 | 93 | - | - | - | - | -
Cc1ccccc1S(=O)(=O)N1CC[C@@H]2[C@H](CO)Nc3ccc(-c4cccc(C#N)c4)cc3[C@@H]21 | 96 | - | - | - | - | -
O=C(C[C@@H]1CC[C@H]2[C@@H](COC[C@H](O)CN2C(=O)Nc2ccccc2)O1)NCCCN1CCOCC1 | 0 | - | 0 | - | 0 | 0

Screening data as filed in PubChem BioAssay.
